Compound activity: PubChem BioAssay, several laboratories
hERG rescue – hERG rescue from dofetilide block, primary screen, cell-based, CHO-hERG, FluxOR thallium flux, dofetilide IC70; AID 1511, 2009; 310,000 compounds, 0.51% hits; Voltage-gated inwardly rectifying potassium channel KCNH2 (Homo sapiens), Q12809; dofetilide IC70 present; activation (rescue from dofetilide block), less the hit threshold, % at 10 µM;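 active = activation above the mean of controls blocked by dofetilide plus 5 SD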;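 also: thallium influx through hERG after potassium depolarization seen as dye fluorescence rise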
PHOSPHO1 block – PubChem AID 1565 | Phosphoethanolamine/phosphocholine phosphatase (Homo sapiens), Q8TCT1 | recombinant PHOSPHO1, absorbance phosphatase assay | inhibition, % at 13.3 µM | 290,000 compounds, 1.1% hits; in the data active = inhibition above about 60%
KCNQ1 pot – potentiators or activators of KCNQ1 channel, primary screen, cell-based, thallium flux, high-throughput; CHO-K1 KCNQ1, thallium flux FluxOR fluorescence; stronger effect = higher value; AID 2648, 2010; B-score at 10 µM; 310,000 compounds, 0.35% hits; Potassium voltage-gated channel subfamily KQT member 1 (Homo sapiens), P51787;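 active = fluorescence ratio B-score, a plate-corrected score, at least three library SD, with initial intensity B-score within 5 SD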
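Schedule – 37 °C overnight plating, 90-min dark dye load, 20-min compound pretreatment · System – stable KCNQ1 CHO-K1 line · Probe or stimulus – thallium- and potassium-containing depolarizing buffer · Measured by – kinetic FluxOR fluorescence, 10 s baseline plus 110 s post-stimulus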
KCNK3 inh – human KCNK3 channel inhibitors, primary screen, CHO cells, FluxOR thallium flux, B-score; Potassium channel subfamily K member 3 (Homo sapiens), O14649; FluxOR fluorescence; stronger effect = lower value; B-score at 10 µM; 340,000 compounds, 0.84% hits; AID 602410, 2012;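 active = B-score under library mean minus 4 SD, starting fluorescence ratio at most library mean plus 5 SD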;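 also: more negative B-score means stronger inhibition of thallium flux through KCNK3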
KCNK9 inh – KCNK9 potassium channel inhibitors, primary screen, HEK293 cells, thallium flux. FluxOR thallium flux fluorescence; stronger effect = lower value. B-score at 10 µM. 310,000 compounds, 1.2% hits;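 active = ratio B-score over 3 SD below the library mean, with starting fluorescence within 5 SD of its mean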;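 also: negative B-score means less thallium flux so channel inhibition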
Target sequence (Q9NPC2 whole entry, looked up): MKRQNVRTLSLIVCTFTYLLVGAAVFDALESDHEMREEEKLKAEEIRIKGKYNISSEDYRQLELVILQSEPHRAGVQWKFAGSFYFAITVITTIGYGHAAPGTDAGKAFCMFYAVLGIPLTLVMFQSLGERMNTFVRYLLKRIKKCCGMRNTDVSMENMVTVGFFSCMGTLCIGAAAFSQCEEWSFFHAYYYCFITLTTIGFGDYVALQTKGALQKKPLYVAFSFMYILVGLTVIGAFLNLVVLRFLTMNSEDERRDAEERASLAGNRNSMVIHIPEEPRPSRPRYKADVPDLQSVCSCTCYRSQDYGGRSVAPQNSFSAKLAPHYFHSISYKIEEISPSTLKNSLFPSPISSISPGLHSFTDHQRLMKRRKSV
KCNQ1 block – inhibitors of human KCNQ1 channel, primary screen, cell-based, thallium flux, high-throughput; CHO-K1 KCNQ1, FluxOR thallium flux fluorescence; stronger effect = higher value; B-score at 10 µM; 310,000 compounds, 1.3% hits;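 active = compounds whose thallium flux B-score, printed positive for inhibition, exceeds three library SD while starting fluorescence stays within three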;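 also: channel opened by potassium depolarization with thallium stimulus after 20 min compound exposure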
* = called active by the depositor. In the library only some 4% were active in any assay of this set; here they are far more common.

How did CCc1ccc(OCc2n[nH]c(=S)n2Cc2ccccc2)cc1 do in these assays?
hERG rescue: -7; PHOSPHO1 block: 90*; KCNQ1 pot: inactive; KCNK3 inh: inactive; KCNK9 inh: inactive; KCNQ1 block: inactive

What do the screens show for `COc1ccc(-c2csc(NC(=O)Cc3ccccc3F)n2)c(OC)c1`?
hERG rescue: -7; PHOSPHO1 block: 5; KCNQ1 pot: inactive; KCNK3 inh: inactive; KCNK9 inh: -6.9*; KCNQ1 block: inactive

How did CCc1ccccc1Nc1nc(N)nc(COC(=O)CCNS(=O)(=O)c2ccccc2)n1 do in these assays?
hERG rescue: -17; KCNQ1 pot: inactive; KCNK3 inh: inactive; KCNK9 inh: -8.1*; KCNQ1 block: inactive

What do the screens show for `COC(=O)c1ccc(C2N=C(c3cccs3)CC(c3ccccc3O)N2)cc1` (stereo unspecified)?
hERG rescue: -19; PHOSPHO1 block: -13; KCNQ1 pot: inactive; KCNK3 inh: inactive; KCNK9 inh: inactive; KCNQ1 block: 7*

What do the screens show for `C/C(=N\NS(=O)(=O)c1ccc(C(C)(C)C)cc1)c1ccccc1`?
hERG rescue: -6; PHOSPHO1 block: 14; KCNQ1 pot: inactive; KCNK3 inh: inactive; KCNK9 inh: inactive; KCNQ1 block: 6*

How did CCCn1c(=O)c(C(=O)NCc2ccncc2)c(O)c2ccccc21 do in these assays?
hERG rescue: -4; PHOSPHO1 block: -28; KCNQ1 pot: inactive; KCNK3 inh: inactive; KCNK9 inh: inactive; KCNQ1 block: inactive

What do the screens show for `COc1c2ccccc2nc2ccccc12`?
hERG rescue: 0; PHOSPHO1 block: 35; KCNQ1 pot: inactive; KCNK3 inh: inactive; KCNK9 inh: inactive; KCNQ1 block: inactive

Results for CCCCn1c(-c2ccoc2C)n[nH]c1=S ?
hERG rescue: -11; PHOSPHO1 block: -3; KCNQ1 pot: inactive; KCNK3 inh: inactive; KCNK9 inh: inactive; KCNQ1 block: inactive

Results for CCOC(=O)CNC(=O)CSc1nnc(SCC(=O)NCC(=O)OCC)s1 ?
hERG rescue: -3; PHOSPHO1 block: 35; KCNQ1 pot: inactive; KCNK3 inh: inactive; KCNK9 inh: inactive; KCNQ1 block: inactive

How did COc1ccc(/C=C2\SC(c3ccc(C)cc3)=NC2=O)cc1OC do in these assays?
hERG rescue: 9.7*; PHOSPHO1 block: -14; KCNQ1 pot: inactive; KCNK3 inh: inactive; KCNK9 inh: inactive; KCNQ1 block: inactive

What do the screens show for `COc1ccc2c(c1)c(C(=O)CNc1nc(C)cs1)c(C)n2C`?
PHOSPHO1 block: 81*; KCNK3 inh: inactive

How did COC(=O)CCC/C=C1/SCC(NC(=O)c2ccccc2)C1=O (stereo unspecified) do in these assays?
hERG rescue: -16; PHOSPHO1 block: 64*; KCNQ1 pot: inactive; KCNK3 inh: inactive; KCNK9 inh: inactive; KCNQ1 block: inactive

How did N#CC1C=Cc2c(ccc3ccccc23)N1C(=O)c1ccccc1 (stereo unspecified) do in these assays?
KCNK3 inh: inactive

What do the screens show for `CCCN(CCC)C1=N/C(=C\c2ccco2)C(=O)N1c1ccccc1`?
hERG rescue: -5; PHOSPHO1 block: 21; KCNQ1 pot: inactive; KCNK3 inh: inactive; KCNK9 inh: -7.7*; KCNQ1 block: inactive

How did COc1ccc(CNCCCSc2ncccn2)cc1OC do in these assays?
hERG rescue: -6; KCNQ1 pot: inactive; KCNK3 inh: inactive; KCNK9 inh: inactive; KCNQ1 block: inactive

How did c1ccc(C(c2ccccc2)N2CCN(c3nc4ccccc4n4cnnc34)CC2)cc1 do in these assays?
hERG rescue: -8; PHOSPHO1 block: 25; KCNQ1 pot: inactive; KCNK9 inh: inactive; KCNQ1 block: 6*
